Experimental data from different studies.
Lines come from different studies, so protocols differ.
Organism: Staphylococcus aureus
Observed: microbial growth

| SMILES | assay | test system | conditions | inhibition zone [mm] |
| --- | --- | --- | --- | --- |
| CCOC(=O)C1=C(C)N2NC(C)(c3ccccc3O)N(C(Cc3c[nH]c4ccccc34)C(=O)O)C2=NC1c1ccc(Cl)cc1 (centres unmarked) | – | ATCC25923 | 10 µg/mL, 24 h | 18 |
| COc1cc(C=Cc2cc(-c3ccc(N(C)C)cc3)nc(O)n2)ccc1O | disc diffusion | ATCC29213 | 500 µg/mL | 6.33 |
| CN[C@H](CC(C)C)C(=O)N[C@H]1C(=O)N[C@@H](CC(N)=O)C(=O)N[C@H]2C(=O)N[C@H]3C(=O)N[C@H](C(=O)N[C@H](C(=O)O)c4cc(O)cc(O)c4-c4cc3ccc4O)[C@H](O)c3ccc(c(Cl)c3)Oc3cc2cc(c3O[C@@H]2O[C@H](CO)[C@@H](O)[C@H](O)[C@H]2O[C@H]2C[C@](C)(N)[C@H](O)[C@H](C)O2)Oc2ccc(cc2Cl)[C@H]1O | disc diffusion | ATCC29213 | 31.2 µg/disc, 24 h | 18 |
| Cc1ccc2nc(-n3nc(CC(C)C)c4c3-c3ccccc3C4=O)sc2c1 | well diffusion | NCIM5021 | 500 µg/mL | 11 |
| CC[C@H]1OC(=O)[C@H](C)[C@@H](O[C@H]2C[C@@](C)(OC)[C@@H](O)[C@H](C)O2)[C@H](C)[C@@H](O[C@@H]2O[C@H](C)C[C@H](N(C)C)[C@H]2O)[C@](C)(O)C[C@@H](C)/C(=N\OCOCCOC)[C@H](C)[C@@H](O)[C@]1(C)O | disc diffusion | ATCC6538 | 20000 µg/mL, 24 h | 20 |
| CC(C)Cc1nn(-c2nc3ccc(Cl)cc3s2)c2c1C(=O)c1ccccc1-2 | well diffusion | NCIM5021 | 1000 µg/mL | 11 |
| CCOC(=O)C1=C(C)N2NC(c3ccccc3O)N(C(Cc3c[nH]c4ccccc34)C(=O)O)C2=NC1c1ccc(Cl)cc1 (centres unmarked) | – | ATCC25923 | 15 µg/mL, 24 h | 33 |
| COc1cc(C=CC(=O)CC(c2ccc(N(C)C)cc2)n2ccnc2)ccc1O (centres unmarked) | disc diffusion | ATCC29213 | 500 µg/mL | 10.7 |
| O=C(O)c1cn(C2CC2)c2cc(N3CCNCC3)c(F)cc2c1=O | disc diffusion | – | 100 µg/mL, 24 h | 24 |
| CC(C)Cc1nn(-c2nc3ccc(Br)cc3s2)c2c1C(=O)c1ccccc1-2 | well diffusion | NCIM5021 | 125 µg/mL | 11 |
| COc1cc(C=CC(=O)CC(c2ccc([N+](=O)[O-])cc2)n2ccnc2)ccc1O (centres unmarked) | disc diffusion | ATCC29213 | 500 µg/mL | 7 |
| CC(C(=O)O)N1C2=NC(c3ccc(Cl)cc3)C3=C(OC(C)(C)OC3=O)N2NC1(C)c1ccccc1O (centres unmarked) | – | ATCC25923 | 15 µg/mL, 24 h | 24 |
| O=C(O)c1cn(C2CC2)c2cc(N3CCNCC3)c(F)cc2c1=O | – | SG511 | 1000 µg/mL | 18 |
| CC(C)c1nn(-c2nc3ccccc3s2)c2c1C(=O)c1ccccc1-2 | well diffusion | NCIM5021 | 1000 µg/mL | 12 |
| N#Cc1c(-c2ccc(Cl)cc2)nc2n(c1=O)NC(c1ccccc1O)N2C(Cc1c[nH]c2ccccc12)C(=O)O (centres unmarked) | – | ATCC25923 | 15 µg/mL, 24 h | 32 |
| CC1(C)S[C@@H]2[C@H](NC(=O)[C@H](N)c3ccc(O)cc3)C(=O)N2[C@H]1C(=O)O | disc diffusion | ATCC29213 | 500 µg/mL | 10.8 |
| CC(=O)C1=C(C)N2NC(c3ccccc3O)N(C(Cc3c[nH]c4ccccc34)C(=O)O)C2=NC1c1ccc(Cl)cc1 (centres unmarked) | – | ATCC25923 | 10 µg/mL, 24 h | 19 |
| COc1ccc2nc(-n3nc(CC(C)C)c4c3-c3ccccc3C4=O)sc2c1 | well diffusion | NCIM5021 | 1000 µg/mL | 13 |
| CC(=O)C1=C(C)N2NC(C)(c3ccccc3O)N(C(C)C(=O)O)C2=NC1c1ccc(Cl)cc1 (centres unmarked) | – | ATCC25923 | 15 µg/mL, 24 h | 17 |
| [H]/N=C(/N)N[C@H]1[C@H](O)[C@@H](O)[C@H](O[C@@H]2O[C@@H](C)[C@](O)(C=O)[C@H]2O[C@@H]2O[C@@H](CO)[C@H](O)[C@@H](O)[C@@H]2NC)[C@@H](N/C(N)=N\[H])[C@@H]1O | well diffusion | NCIM5021 | 125 µg/mL | 20 |
